From ChEMBL document CHEMBL1821693, “A novel 3-arylethynyl-substituted pyrido[2,3,-b]pyrazine derivatives and pharmacophore model as Wnt2/β-catenin pathway inhibitors in non-small-cell lung cancer cell lines” (Bioorg Med Chem, 2011)
Active and inactive are the calls of the source. The calls are words filed in the database; no cut-off is given here.

Columns and labels:
A549 [1] = assay: Cytotoxicity against human A549 cells expressing Wnt2 after 24 to 72 hrs by MTS assay; assay type: functional, cell-based
In short: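 Wnt2-overexpressing A549 cells (stable pUSEampWnt2, G418 selection) in RPMI-1640 with 10% FBS. Seeded at 8 × 10^3 cells/well and allowed ~24 h to attach. Exposed to a range of concentrations. Viability measured 24 h after treatment by MTS (30 min at 37 °C, A490); IC50 derived.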

A549 [2] = assay: Inhibition of total beta-catenin expression in human A549 whole cell extract at cytotoxicity IC50 by Western blot analysis; assay type: functional, cell-based
A549 [3] = assay: Inhibition of nucleus beta-catenin expression in human A549 cells at cytotoxicity IC50 by Western blot analysis; assay type: functional, cell-based
A549 [4] = assay: Inhibition of cytosolic beta-catenin expression in human A549 cells at cytotoxicity IC50 by Western blot analysis; assay type: functional, cell-based
[5] = Inhibition of Wnt2/beta-catenin signaling pathway in human A549 cells assessed as inhibition of Tcf/Lef transcriptional activity at cell proliferation IC50 after 24 hrs by dual luciferase reporter gene assay; assay type: cell-based; conditions: dose or concentration not given here
In short: (§1)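 A549/Wnt2 cells co-transfected by lipofection with pSuper-Topflash (eight TCF sites driving firefly luciferase) or mutant pSuperFopflash, plus pRL-TK renilla for normalization. Compounds added at 37 °C for 24 h. Lysates read by dual-luciferase assay. Firefly/renilla ratio reported as mean ± SEM of triplicates, relative to non-treated cells.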

A549 [6] = assay: Antiproliferative activity against human A549 cells expressing Wnt2 after 72 hrs by MTS assay; assay type: functional, cell-based; conditions: for IC50: A549, 72 h
In short: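 A549 cells stably transfected with pUSEampWnt2 (G418-selected), grown in RPMI-1640 with 10% FBS at 37 °C, 5% CO2. Seeded at 3 × 10^3 cells/well and allowed to attach ~24 h. Treated with a range of concentrations.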

A549 [7] = assay: Inhibition of cyclin D1 mRNA expression in human A549 cells expressing Wnt2 after 24 hrs by RT-PCR analysis; assay type: functional, cell-based
A549 [8] = assay: Ratio of IC50 for antiproliferative activity against human A549 cells to IC50 for cytotoxicity against human A549 cells; assay type: functional
In short: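 Ratio of two MTS IC50s in A549/Wnt2 cells. Proliferation: 3 × 10^3 cells/well, read at 72 h. Cytotoxicity: 8 × 10^3 cells/well, read 24 h after treatment.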

[9] = Inhibition of Wnt2/beta-catenin signaling pathway in human A549 cells assessed as inhibition of Tcf/Lef transcriptional activity after 24 hrs by dual luciferase reporter gene assay; assay type: cell-based; conditions: A549, 24 h; in short: as §1

IC50 (A549 [6]) | IC50 [9] | SMILES | IC50 (A549 [1]) | inhibition (A549 [2]) | inhibition (A549 [3]) | inhibition (A549 [4]) | inhibition [5] | inhibition (A549 [6]) | inhibition (A549 [7]) | Ratio IC50 (A549 [8])
– | – | Fc1cccc(C#Cc2nc3ncccc3nc2OCCN2CCCC2)c1 | 2.45 µM | Active | Active | Active | 30% | – | – | –
– | – | COc1cccc(C#Cc2nc3ncccc3nc2Cl)c1 | 4 µM | Active | Active | Active | 50% | – | – | –
0.535 µM | – | CN(C)CCOc1nc2cccnc2nc1C#Cc1cccc(F)c1 | 1.94 µM | Active | Active | Active | 30% | Dose-dependent effect | Active | –
– | – | COc1c(C[C@@H](C)OC(=O)Oc2ccc(O)cc2)c2c3c(C[C@@H](C)OC(=O)c4ccccc4)c(OC)c(=O)c4c(O)cc(OC)c(c5c(OC)cc(O)c(c1=O)c52)c43 [CALPHOSTIN C] | 3.2 µM | – | – | – | – | – | – | –
– | – | COc1cccc(C#Cc2nc3ncccc3nc2OCCCN(C)C)c1 | 0.28 µM | Active | Active | Active | 30% | – | – | –
– | – | C(#Cc1nc2ncccc2nc1OCCN1CCCC1)c1ccccc1 | 0.72 µM | Active | Active | Active | 30% | – | – | –
– | – | CN1CCCC(Oc2nc3cccnc3nc2C#Cc2ccccc2)C1 (stereo unspecified) | 0.72 µM | Active | Active | Active | 30% | – | – | –
0.208 µM | – | CCN(CC)CCOc1nc2cccnc2nc1C#Cc1ccc(OC)cc1 | 0.64 µM | Active | Active | Active | 50% | Dose-dependent effect | Active | 3.07
0.83 µM | – | COc1ccc(C#Cc2nc3ncccc3nc2OCCN(C)C)c(C)c1 | 2.95 µM | Active | Active | Active | 30% | Dose-dependent effect | – | –
– | – | CC(C)N(CCOc1nc2cccnc2nc1C#Cc1cccc(F)c1)C(C)C | 2.89 µM | Active | Active | Active | 50% | – | Active | –
0.043 µM | 0.12 µM | C(#Cc1nc2ncccc2nc1OCCc1ccccn1)c1ccccc1 | 0.2 µM | Active | Active | Active | 50% | Dose-dependent effect | Active | –
– | – | Cc1ccc(C#Cc2nc3ncccc3nc2OC(C)CN(C)C)cc1 (stereo unspecified) | 1.9 µM | Active | Active | Active | 30% | – | – | –
– | 0.758 µM | CN(C)CCOc1nc2ccccc2nc1C#Cc1ccccc1 | – | – | – | – | – | – | – | –
– | – | CN(C)c1cccc(COc2nc3cccnc3nc2C#Cc2ccccc2)c1 | 1.72 µM | Active | Active | Active | 30% | – | – | –
– | – | COc1cc(C#Cc2nc3ncccc3nc2OCCCN(C)C)cc(OC)c1 | 0.38 µM | Active | Active | Active | 30% | – | – | –
